Data: ChEMBL document CHEMBL2062453, “Lead optimization through VLAK protocol: new annelated pyrrolo-pyrimidine derivatives as antitumor agents” (2012)

Legend:
Type in all cases: functional
[1] = system: CCRF-CEM; assay: Cytotoxicity against human CCRF-CEM cells assessed as cell growth at 10 uM after 48 hrs by SRB assay relative to control; conditions: read-out: Activity
Summary of the method: (§1)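 NCI primary screen of about 60 human tumour lines. Cells inoculated and preincubated, then a single test concentration added and cultures incubated 48 h. Result given as percent growth (G%) of treated versus untreated control cells.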

[2] = system: HL-60(TB); assay: Cytotoxicity against human HL-60(TB) cells assessed as cell growth at 10 uM after 48 hrs by SRB assay relative to control; conditions: HL-60, 48 h, read-out: Activity
[3] = system: K562; assay: Cytotoxicity against human K562 cells assessed as cell growth at 10 uM after 48 hrs by SRB assay relative to control; conditions: K562, 48 h, read-out: Activity; summary of the method: as §1
[4] = system: RPMI-8226; assay: Cytotoxicity against human RPMI8226 cells assessed as cell growth at 10 uM after 48 hrs by SRB assay relative to control; conditions: RPMI-8226, 48 h, read-out: Activity
[5] = system: A549; assay: Cytotoxicity against human A549 cells assessed as cell growth at 10 uM after 48 hrs by SRB assay relative to control; conditions: A549, 48 h, read-out: Activity; summary of the method: as §1
[6] = system: HOP-62; assay: Cytotoxicity against human HOP62 cells assessed as cell growth at 10 uM after 48 hrs by SRB assay relative to control; conditions: HOP-62, 48 h, read-out: Activity; summary of the method: as §1
[7] = system: NCI-H226; assay: Cytotoxicity against human NCI-H226 cells assessed as cell growth at 10 uM after 48 hrs by SRB assay relative to control; conditions: NCI-H226, 48 h, read-out: Activity
[8] = system: NCI-H23; assay: Cytotoxicity against human NCI-H23 cells assessed as cell growth at 10 uM after 48 hrs by SRB assay relative to control; conditions: NCI-H23, 48 h, read-out: Activity
[9] = system: NCI-H322M; assay: Cytotoxicity against human NCI-H322M cells assessed as cell growth at 10 uM after 48 hrs by SRB assay relative to control; conditions: read-out: Activity
[10] = system: HCC 2998; assay: Cytotoxicity against human HCC2998 cells assessed as cell growth at 10 uM after 48 hrs by SRB assay relative to control; conditions: HCC 2998, 48 h, read-out: Activity; summary of the method: as §1
[11] = system: HCT-116; assay: Cytotoxicity against human HCT116 cells assessed as cell growth at 10 uM after 48 hrs by SRB assay relative to control; conditions: HCT-116, 48 h, read-out: Activity; summary of the method: as §1
[12] = system: HT-29; assay: Cytotoxicity against human HT-29 cells assessed as cell growth at 10 uM after 48 hrs by SRB assay relative to control; conditions: HT-29, 48 h, read-out: Activity; summary of the method: as §1
[13] = system: KM12; assay: Cytotoxicity against human KM12 cells assessed as cell growth at 10 uM after 48 hrs by SRB assay relative to control; conditions: KM12, 48 h, read-out: Activity; summary of the method: as §1
[14] = system: SW-620; assay: Cytotoxicity against human SW620 cells assessed as cell growth at 10 uM after 48 hrs by SRB assay relative to control; conditions: SW-620, 48 h, read-out: Activity
Summary of the method: (§2)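 NCI single-dose primary screen across about 60 human tumour lines. Each line was inoculated and preincubated on microtiter plates, then exposed to one concentration of agent for 48 h. Growth is reported as percent growth (G%) of treated cells versus untreated control cells.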

[15] = system: SNB-75; assay: Cytotoxicity against human SNB75 cells assessed as cell growth at 10 uM after 48 hrs by SRB assay relative to control; conditions: SNB-75, 48 h, read-out: Activity
[16] = system: U-251; assay: Cytotoxicity against human U251 cells assessed as cell growth at 10 uM after 48 hrs by SRB assay relative to control; conditions: U-251, 48 h, read-out: Activity; summary of the method: as §2
[17] = system: Malme-3M; assay: Cytotoxicity against human MALME-3M cells assessed as cell growth at 10 uM after 48 hrs by SRB assay relative to control; conditions: read-out: Activity; summary of the method: as §1
[18] = system: SK-MEL-2; assay: Cytotoxicity against human SK-MEL-2 cells assessed as cell growth at 10 uM after 48 hrs by SRB assay relative to control; conditions: SK-MEL-2, 48 h, read-out: Activity
[19] = system: SK-MEL-5; assay: Cytotoxicity against human SK-MEL-5 cells assessed as cell growth at 10 uM after 48 hrs by SRB assay relative to control; conditions: SK-MEL-5, 48 h, read-out: Activity
[20] = system: UACC-62; assay: Cytotoxicity against human UACC62 cells assessed as cell growth at 10 uM after 48 hrs by SRB assay relative to control; conditions: UACC-62, 48 h, read-out: Activity; summary of the method: as §2
[21] = system: OVCAR-4; assay: Cytotoxicity against human OVCAR4 cells assessed as cell growth at 10 uM after 48 hrs by SRB assay relative to control; conditions: OVCAR-4, 48 h, read-out: Activity
[22] = system: NCI/ADR-RES; assay: Cytotoxicity against human NCI/ADR-RES cells assessed as cell growth at 10 uM after 48 hrs by SRB assay relative to control; conditions: read-out: Activity
[23] = system: SK-OV-3; assay: Cytotoxicity against human SKOV3 cells assessed as cell growth at 10 uM after 48 hrs by SRB assay relative to control; conditions: SK-OV-3, 48 h, read-out: Activity
[24] = system: RXF 393; assay: Cytotoxicity against human RXF393 cells assessed as cell growth at 10 uM after 48 hrs by SRB assay relative to control; conditions: RXF 393, 48 h, read-out: Activity
[25] = system: MCF7; assay: Cytotoxicity against human MCF7 cells assessed as cell growth at 10 uM after 48 hrs by SRB assay relative to control; conditions: MCF7, 48 h, read-out: Activity; summary of the method: as §1
[26] = system: MDA-MB-468; assay: Cytotoxicity against human MDA-MB-468 cells assessed as cell growth at 10 uM after 48 hrs by SRB assay relative to control; conditions: MDA-MB-468, 48 h, read-out: Activity
[27] = system: HL-60(TB); assay: Cytotoxicity against human HL-60(TB) cells after 48 hrs by SRB assay; conditions: HL-60, 48 h; for CC50: read-out: pLC50 (the source's name) (converted); for TGI: read-out: pTGI (converted)
Summary of the method: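 NCI 60-line five-dose screen. Cells are grown in RPMI 1640 with 5% FBS and 2 mM glutamine, plated at 5000–40,000 cells/well, and preincubated 24 h at 37 °C in 5% CO2. Compound is dissolved in DMSO and given at five concentrations (10-fold or ½-log dilutions) for 48 h. Cells are TCA-fixed (HL-60(TB), suspension: 16% final; HOP92, adherent: 10% final), SRB-stained and read at 515 nm. GI50 comes from [(Ti−Tz)/(C−Tz)]×100 = 50.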

[28] = system: MDA-MB-468; assay: Cytotoxicity against human MDA-MB-468 cells after 48 hrs by SRB assay; conditions: MDA-MB-468, 48 h; for TGI: read-out: pTGI (converted)
Summary of the method: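 Five-dose screen, 10-fold or ½-log dilutions, compound stock in DMSO. Cells were in RPMI 1640 with 5% FBS and 2 mM glutamine at 5000–40,000 cells/well, preincubated 24 h, 37 °C, 5% CO₂, with a time-zero plate TCA-fixed. After 48 h drug exposure, cells were TCA-fixed and stained with 0.4% SRB, read at 515 nm. GI50, TGI and LC50 were derived from time-zero, control and test absorbances.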

Row | Compound | growth at 10 µM [1] [%] | growth at 10 µM [2] [%] | growth at 10 µM [3] [%] | growth at 10 µM [4] [%] | growth at 10 µM [5] [%] | growth at 10 µM [6] [%] | growth at 10 µM [7] [%] | growth at 10 µM [8] [%] | growth at 10 µM [9] [%] | growth at 10 µM [10] [%] | growth at 10 µM [11] [%] | growth at 10 µM [12] [%] | growth at 10 µM [13] [%] | growth at 10 µM [14] [%] | growth at 10 µM [15] [%] | growth at 10 µM [16] [%] | growth at 10 µM [17] [%] | growth at 10 µM [18] [%] | growth at 10 µM [19] [%] | growth at 10 µM [20] [%] | also measured
1 | CSC1=Nc2c(c(C)c(-c3ccccc3)n2CCCCl)C2=NC(=O)CN12 | 52 | 27 | 19 | 51 | 74 | 64 | 79 | 78 | 82 | 72 | 27 | 23 | 26 | 44 | 21 | 52 | 83 | 75 | 51 | 37 | growth at 10 µM [21]: 76%; growth at 10 µM [22]: 58%; growth at 10 µM [23]: 88%; growth at 10 µM [24]: 95%; growth at 10 µM [25]: 36%; growth at 10 µM [26]: 47%; GI50 [27]: 3.39 µM; CC50 [27]: > 100 µM; TGI [27]: > 100 µM; GI50 [28]: 3.16 µM; LC50 [28]: 60.3 µM; TGI [28]: 13.2 µM
2 | CSC1=Nc2c(c(C)c(-c3ccccc3)n2CCCN2CCCCC2)C2=NC(=O)CC(C)N12 (centres undefined) | 21 | -33 | 12 | -51 | 32 | 82 | 69 | 63 | 62 | 61 | 43 | 21 | 2 | 62 | 50 | 12 | 57 | 63 | 10 | 54 | growth at 10 µM [21]: 44%; growth at 10 µM [22]: 82%; growth at 10 µM [23]: 27%; growth at 10 µM [24]: 56%; growth at 10 µM [25]: 14%; growth at 10 µM [26]: -19%; GI50 [27]: 1.82 µM; CC50 [27]: 8.32 µM; TGI [27]: 3.89 µM; GI50 [28]: 2.69 µM; LC50 [28]: > 100 µM; TGI [28]: 10 µM
